Data as given in ChEMBL document CHEMBL1158546, “Discovery of novel and potent leukotriene B4 receptor antagonists. Part 1” (J Med Chem, 2010).
Activity calls are given as the source filed them. No cut-off for these calls is given here.

Experiments:
[1] = tested on: Rattus norvegicus; assay: Toxicity in rat assessed as alkaline phosphatase level at 40 mg/kg, po qd treated for 14 days; assay type: organism-based; parameters: dose 40 mg/kg, route oral; settings: in vivo, 336 h
Summary of the method: (§1)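 Male Han-Wistar rats (200-230 g), n = 4 per group, were given 40 or 400 (mg/kg)/day orally for 14 days in 2% Klucel LF/0.1% Tween-80 versus vehicle. Body weight was recorded at pretreatment and on days 1, 8 and 14, and food intake weekly. Clinical chemistry was sampled on day 5 and at necropsy. Organs were formalin-fixed and H&E stained. Data are given as mean ± SD and analysed by Bartlett's test.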

[2] = tested on: Rattus norvegicus; assay: Hepatotoxicity in rat assessed as increase in ALT level at 400 mg/kg, po qd treated after 15 days; assay type: toxicity, organism-based; parameters: dose 400 mg/kg, route oral; settings: in vivo, 360 h; summary of the method: as §1
[3] = molecular target: Cytochrome P450 2C19 (Homo sapiens, UniProt P33261); assay: Inhibition of CYP2C19 fluorescence method; assay type: ADME
Chain of Cytochrome P450 2C19 (P33261 whole entry): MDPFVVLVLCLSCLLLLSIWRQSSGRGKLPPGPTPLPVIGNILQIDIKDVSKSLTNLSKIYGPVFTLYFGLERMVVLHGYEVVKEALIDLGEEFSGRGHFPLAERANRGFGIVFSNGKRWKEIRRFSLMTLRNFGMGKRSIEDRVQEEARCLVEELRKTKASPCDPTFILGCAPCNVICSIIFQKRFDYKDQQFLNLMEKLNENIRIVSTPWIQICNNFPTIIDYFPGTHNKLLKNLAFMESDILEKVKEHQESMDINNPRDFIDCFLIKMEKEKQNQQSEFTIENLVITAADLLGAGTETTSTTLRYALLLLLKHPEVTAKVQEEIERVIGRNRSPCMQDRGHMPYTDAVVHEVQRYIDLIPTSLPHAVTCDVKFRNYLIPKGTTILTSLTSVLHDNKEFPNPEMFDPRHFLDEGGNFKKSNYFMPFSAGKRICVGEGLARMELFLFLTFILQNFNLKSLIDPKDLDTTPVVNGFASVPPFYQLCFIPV
Summary of the method: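 Cytochrome P450 high-throughput panel (1A2, 2D6, 2C9, 2C19, 3A4) using fluorogenic substrates; IC50 reported.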

[4] = molecular target: T1, Leukotriene B4 receptor 1 (Homo sapiens, UniProt Q15722); assay: Antagonist activity at FLAG-tagged human BLT1 receptor expressed in HEK293 cells assessed as inhibition of LTB4-stimulated calcium mobilization preincubated for 10 mins before LTB4 challenge; assay type: functional, cell-based
T1 sequence (Q15722 whole entry): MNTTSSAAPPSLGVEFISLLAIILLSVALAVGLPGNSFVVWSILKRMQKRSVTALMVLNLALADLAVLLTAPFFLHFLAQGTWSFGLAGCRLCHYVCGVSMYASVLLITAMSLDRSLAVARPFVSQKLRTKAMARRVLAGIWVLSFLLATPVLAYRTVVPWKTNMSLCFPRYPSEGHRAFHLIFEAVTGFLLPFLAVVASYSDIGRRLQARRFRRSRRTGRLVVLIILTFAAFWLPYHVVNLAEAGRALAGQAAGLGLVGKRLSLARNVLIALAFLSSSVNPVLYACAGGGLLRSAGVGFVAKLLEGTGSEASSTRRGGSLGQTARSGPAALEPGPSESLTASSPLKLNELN

[5] = tested on: Rattus norvegicus; assay: Hepatotoxicity in rat assessed as increase in ALT level at 400 mg/kg, po qd treated for 14 days measured after 5 days relative to control; settings: in vivo, 120 h
[6] = molecular target: T1, Leukotriene B4 receptor 1; assay: Antagonist activity at BLT1 receptor expressed in human HL60 cells assessed as inhibition of LTB4-stimulated calcium flux after 30 mins; assay type: functional, cell-based, HL-60; settings: read-out: IC50
Summary of the method: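 HL-60 cells grown in RPMI-1640 with 20% FBS were plated at 2.0 × 10^5 cells/ml with 1 μM retinoic acid. They were dye-loaded in HBSS/20 mM HEPES/5 mM probenecid (0.05% BSA in the replacement buffer) for 1 h at 37 C. Compound (5 × 10^-11 to 3 × 10^-6 M final) was added for 30 min at room temperature, then 0.5 μM LTB4. Fluorescence was read every 1.5 s for 100 s and peak increase scored as % inhibition versus DMSO control.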

[7] = tested on: Rattus norvegicus; assay: Toxicity in rat assessed as effect on body weight at 400 mg/kg, po qd treated for 14 days; assay type: organism-based; parameters: dose 400 mg/kg, route oral; settings: in vivo, 336 h; summary of the method: as §1
[8] = tested on: Rattus norvegicus; assay: Toxicity in rat assessed as aspartate aminotransferase level at 40 mg/kg, po qd treated for 14 days; assay type: organism-based; parameters: dose 40 mg/kg, route oral; settings: in vivo, 336 h; summary of the method: as §1
[9] = tested on: Rattus norvegicus; assay: Hepatotoxicity in rat assessed as increase in ALT level at 40 mg/kg, po qd after 15 days; assay type: toxicity, organism-based; parameters: dose 40 mg/kg, route oral; settings: in vivo, 360 h; summary of the method: as §1
[10] = tested on: Cynomolgus monkey; assay: Antiinflammatory activity against ascaris suum antigen-evoked increase in neutrophils at bronchoalveolar lavage in cynomolgus monkey at 10 mg/kg, po after 1 hr treated before LTB4 challenge; assay type: functional, organism-based; parameters: dose 10 mg/kg; settings: Macaca fascicularis, in the assay text read “before Ascaris suum antigen challenge” for “before LTB4 challenge”
Summary of the method: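 Male cynomolgus monkeys (4-10 kg) naturally hypersensitive to Ascaris suum had baseline BAL 24 h before challenge. They were dosed orally with 10 mg/kg in 15% Labrasol in PEG. One hour later, under ketamine/xylazine, they received antigen aerosol for 90 s by endotracheal tube. BAL neutrophil percentage came from 300-cell LeukoStat differentials, with hemocytometer totals. Analysis by two-way ANOVA/Bonferroni; 3-21 animals per group.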

[11] = tested on: Rattus norvegicus; assay: Hepatotoxicity in po dosed rat assessed as increase in total bilirubin level treated for 14 days measured; assay type: toxicity, organism-based; settings: in vivo, 336 h
[12] = molecular target: Cytochrome P450 3A4 (Homo sapiens, UniProt P08684); assay: Inhibition of CYP3A4 fluorescence method; assay type: ADME
Chain of Cytochrome P450 3A4 (P08684 whole entry): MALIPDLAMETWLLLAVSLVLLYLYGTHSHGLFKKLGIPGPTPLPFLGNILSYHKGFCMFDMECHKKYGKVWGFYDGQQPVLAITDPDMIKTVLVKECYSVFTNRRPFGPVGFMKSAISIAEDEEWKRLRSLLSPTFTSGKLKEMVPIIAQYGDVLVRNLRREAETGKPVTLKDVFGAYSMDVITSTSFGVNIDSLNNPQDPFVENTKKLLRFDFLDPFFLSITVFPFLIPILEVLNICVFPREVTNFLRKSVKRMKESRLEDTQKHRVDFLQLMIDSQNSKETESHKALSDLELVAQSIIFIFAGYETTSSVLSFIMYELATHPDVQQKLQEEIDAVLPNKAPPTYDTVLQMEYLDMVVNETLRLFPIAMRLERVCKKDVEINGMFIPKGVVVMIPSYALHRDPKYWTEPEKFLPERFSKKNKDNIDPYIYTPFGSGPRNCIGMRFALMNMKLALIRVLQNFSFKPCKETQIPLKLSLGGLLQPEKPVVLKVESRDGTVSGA
Summary of the method: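 High-throughput CYP panel covering 1A2, 2D6, 2C9, 2C19 and 3A4, using fluorogenic substrates. IC50 was determined in μM.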

[13] = tested on: Rattus norvegicus; assay: Toxicity in rat assessed as alkaline phosphatase level at 400 mg/kg, po qd treated for 14 days; assay type: organism-based; parameters: dose 400 mg/kg, route oral; settings: in vivo, 336 h; summary of the method: as §1
[14] = Volume of distribution at steady state in Sprague-Dawley rat at 5 mg/kg, iv; assay type: ADME, organism-based; parameters: dose 5 mg/kg, route intravenous; settings: in vivo, read-out: Vdss
Summary of the method: (§2)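 Rat single-dose PK, n = 3, with oral dosing at 10 mg/kg and intravenous dosing at 2.5 or 5 mg/kg.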

[15] = Half life in Sprague-Dawley rat at 5 mg/kg, iv; assay type: ADME, organism-based; parameters: dose 5 mg/kg, route intravenous; settings: in vivo; summary of the method: as §2
[16] = molecular target: Cytochrome P450 2C9 (Homo sapiens, UniProt P11712); assay: Inhibition of CYP2C9 fluorescence method; assay type: ADME
Chain of Cytochrome P450 2C9 (P11712 whole entry): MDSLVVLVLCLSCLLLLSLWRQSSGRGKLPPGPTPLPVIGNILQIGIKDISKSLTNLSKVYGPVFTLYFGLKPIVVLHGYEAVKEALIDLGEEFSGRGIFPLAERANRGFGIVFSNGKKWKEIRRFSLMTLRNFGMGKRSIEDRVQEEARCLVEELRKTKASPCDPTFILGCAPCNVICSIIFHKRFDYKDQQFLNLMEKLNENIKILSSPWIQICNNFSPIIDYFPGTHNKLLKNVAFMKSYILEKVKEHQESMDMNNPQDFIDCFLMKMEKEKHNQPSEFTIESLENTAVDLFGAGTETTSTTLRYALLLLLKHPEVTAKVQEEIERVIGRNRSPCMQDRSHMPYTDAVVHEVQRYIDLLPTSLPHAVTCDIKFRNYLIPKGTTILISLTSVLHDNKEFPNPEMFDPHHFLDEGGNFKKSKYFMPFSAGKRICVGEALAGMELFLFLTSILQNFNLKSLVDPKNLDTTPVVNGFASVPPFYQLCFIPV

[17] = Half life in Sprague-Dawley rat at 10 mg/kg, po; assay type: ADME, organism-based; parameters: dose 10 mg/kg, route oral; settings: in vivo; summary of the method: as §2
[18] = molecular target: T2, Leukotriene B4 receptor 2 (Homo sapiens, UniProt Q9NPC1); assay: Antagonist activity at FLAG-tagged human BLT2 receptor expressed in HEK293 cells assessed as inhibition of LTB4-stimulated calcium mobilization preincubated for 10 mins before LTB4 challenge; assay type: functional, cell-based
T2 sequence (Q9NPC1 whole entry): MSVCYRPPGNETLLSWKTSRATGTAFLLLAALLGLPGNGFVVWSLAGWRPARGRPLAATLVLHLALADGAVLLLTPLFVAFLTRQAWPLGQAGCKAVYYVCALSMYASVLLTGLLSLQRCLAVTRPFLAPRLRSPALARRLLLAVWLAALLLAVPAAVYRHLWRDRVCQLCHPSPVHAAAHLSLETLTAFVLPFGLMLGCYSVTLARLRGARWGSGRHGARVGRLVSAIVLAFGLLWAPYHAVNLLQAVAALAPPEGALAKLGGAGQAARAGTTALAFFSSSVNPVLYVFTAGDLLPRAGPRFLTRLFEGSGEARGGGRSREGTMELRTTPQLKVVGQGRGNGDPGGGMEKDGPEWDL

[19] = Tmax in Sprague-Dawley rat at 10 mg/kg, po; assay type: ADME, organism-based; parameters: dose 10 mg/kg, route oral; settings: in vivo; summary of the method: as §2
[20] = tested on: Rattus norvegicus; assay: Hepatotoxicity in rat assessed as increase in ALT level at 40 mg/kg, po qd after 5 days; assay type: toxicity, organism-based; parameters: dose 40 mg/kg, route oral; settings: in vivo, 120 h; summary of the method: as §1
[21] = tested on: Cavia porcellus; assay: Antiinflammatory activity against LTB4-evoked eosinophilic pulmonary inflammation in Hartley guinea pig at 10 mg/kg, po after 1 hr treated before LTB4 challenge; assay type: functional, organism-based; parameters: dose 10 mg/kg
Summary of the method: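 Male Hartley guinea pigs (250-350 g) were dosed orally with 10 mg/kg in 2% Klucel LF/0.1% Tween-80. One hour later they were exposed to 10 μg/mL LTB4 aerosol for 20 min. BAL (3 × 5 mL HBSS) was done 2 h after challenge under pentobarbital. Cells were counted, and differentials of at least 300 cells were taken on Wright-stained cytospins. Analysis by two-way ANOVA/Bonferroni; 4-20 animals per group.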

[22] = tested on: Rattus norvegicus; assay: Toxicity in rat assessed as effect on food consumption at 400 mg/kg, po qd treated for 14 days; assay type: organism-based; parameters: dose 400 mg/kg, route oral; settings: in vivo, 336 h; summary of the method: as §1
[23] = Oral bioavailability in Sprague-Dawley rat at 10 mg/kg, po; assay type: ADME, organism-based; settings: in vivo; summary of the method: as §2

IC50 [3] | IC50 [4] | IC50 [6] | IC50 [12] | Vd [14] | half-life [15] | IC50 [16] | half-life [17] | IC50 [18] | Tmax [19] | Compound | Activity [1] | Activity [2] | Activity [5] | Activity [7] | Activity [8] | Activity [9] | Activity [10] | Activity [11] | Activity [13] | Activity [20] | further results
> 7500 nM | 114 nM | 0.44 nM | > 7500 nM | 0.22 L/kg | 2.1 h | 3900 nM | 2.7 h | 164 nM | 3 h | O=C(O)CCCOc1cccc(CCCCCCOc2cc(-c3ccsc3)cc(-c3ccc4c(c3)OCO4)c2)c1CCC(=O)O | Non-toxic | 125 IU/L | 29% | Non-toxic | Non-toxic | 38 IU/L | Active | Toxic | Non-toxic | 40 IU/L | Activity [21]: Active; Activity [22]: Non-toxic; bioavailability [23]: 70%
> 7500 nM | 129 nM | 1.19 nM | > 7500 nM | 0.98 L/kg | 2.4 h | > 25000 nM | 3.1 h | 194 nM | 5 h | O=C(O)CCCOc1cccc(CCCCCCOc2cc(-c3cccc(F)c3)cc(-c3ccc4c(c3)OCO4)c2)c1CCC(=O)O | Non-toxic | 121 IU/L | 53% | Non-toxic | Non-toxic | 35 IU/L | Active | Toxic | Non-toxic | 40 IU/L | Activity [21]: Active; Activity [22]: Non-toxic; bioavailability [23]: 88%
